# Assay outcomes deposited in PubChem BioAssay by Johns Hopkins Ion Channel Center.
# KCNK3 block: human KCNK3 channel inhibition, primary screen | CHO-KCNK3 thallium flux, FluxOR fluorescence; hits give low values | B-score at 10 µM | 340,000 compounds, 0.84% hits | AID 602410;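 active means B-score under library mean minus 4 SD, starting fluorescence ratio at most library mean plus 5 SD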;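 further: more negative B-score means stronger inhibition of thallium flux through KCNK3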
# Target sequence (O14649 whole entry, looked up): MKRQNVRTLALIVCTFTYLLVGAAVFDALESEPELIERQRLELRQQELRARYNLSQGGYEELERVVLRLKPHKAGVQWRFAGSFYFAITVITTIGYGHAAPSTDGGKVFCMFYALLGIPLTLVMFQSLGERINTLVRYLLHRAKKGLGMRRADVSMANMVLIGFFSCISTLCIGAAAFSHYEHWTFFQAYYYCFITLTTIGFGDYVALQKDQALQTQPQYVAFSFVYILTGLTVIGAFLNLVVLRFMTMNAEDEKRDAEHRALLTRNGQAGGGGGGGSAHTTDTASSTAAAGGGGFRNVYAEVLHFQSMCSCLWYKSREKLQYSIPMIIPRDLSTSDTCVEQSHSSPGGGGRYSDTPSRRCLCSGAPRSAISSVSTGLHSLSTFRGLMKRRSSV
# KCNK9 block: blocks the human KCNK9 two-pore domain potassium channel; B-score at 10 µM; HEK293 KCNK9, FluxOR thallium flux fluorescence; hits give low values; Q9NPC2; 310,000 compounds, 1.2% hits;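 active means ratio B-score over 3 SD below the library mean, with starting fluorescence within 5 SD of its mean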;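 further: negative B-score means less thallium flux so channel inhibition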
# KCNQ1 block: inhibitors of human KCNQ1 potassium channel; CHO-K1 KCNQ1, FluxOR thallium flux fluorescence; hits give high values; B-score at 10 µM; AID 2642; 310,000 compounds, 1.3% hits; P51787;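 active means compounds whose thallium flux B-score, printed positive for inhibition, exceeds three library SD while starting fluorescence stays within three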;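 further: channel opened by potassium depolarization with thallium stimulus after 20 min compound exposure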
# KCNQ1 pot: potentiators or activators of human KCNQ1 potassium channel; P51787; CHO-K1 KCNQ1, thallium flux FluxOR fluorescence; hits give high values; B-score at 10 µM; 310,000 compounds, 0.35% hits; AID 2648;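 active means fluorescence ratio B-score, a plate-corrected score, at least three library SD, with initial intensity B-score within 5 SD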
#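 Material: CHO-K1 cells stably expressing KCNQ1. Medium: assay buffer for compound exposure, DMSO matched across wells. Reagent: K+/Tl+ depolarizing stimulus. Compound dosing: single-concentration screen. Times: 37 °C overnight plating, 90-min dark dye load, 20-min compound pretreatment. Technique: FluxOR Tl+ flux fluorescence.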
# hERG rescue: compounds protecting human hERG from proarrhythmic drug block; AID 1511; 310,000 compounds, 0.51% hits; CHO-hERG, FluxOR thallium flux, dofetilide IC70 present; activation (rescue from dofetilide block), less the hit threshold, % at 10 µM;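 active means activation above the mean of controls blocked by dofetilide plus 5 SD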;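 further: thallium influx through hERG after potassium depolarization seen as dye fluorescence rise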
# KCNK9 inh conf: confirmation of human KCNK9 potassium channel inhibitors; HEK293 KCNK9 cells, FluxOR thallium flux fluorescence; 4,900 compounds, 43% hits; AID 492992; shares compounds with KCNK9 block; inhibition, % at 10 µM;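 active means thallium signal inhibited by more than 5 SD of the compound-free buffer control wells, on both duplicate plates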;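 further: 0% = assay buffer control wells without compound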
# Kir2-1 spec: mouse Kir2.1 off-target activity of KCNK9 modulators | shares compounds with KCNK9 block | Kir2.1 cells, FluxOR thallium flux fluorescence | inhibition, % at 10 µM | 4,900 compounds, 4% hits | AID 492993;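 active means thallium signal drop more than 5 SD beyond the mean of the no-compound control wells, seen in both duplicate plates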;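 further: signal is fluorescence rise after thallium addition divided by baseline fluorescence; plate controls were assay buffer only for no effect and full block by chlorpromazine control for full effect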
# KCNK9 uninduced: non-induced cell nonspecific activity of KCNK9 modulators | shares compounds with KCNK9 block | non-induced KCNK9-HEK293, FluxOR thallium flux | inhibition, % at 10 µM | 4,900 compounds, 40% hits;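 active means thallium signal drop beyond 5 SD of the untreated control mean, on both duplicate plates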;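 further: plate controls were buffer only IC0 wells for no effect and SID17386958 at its maximal inhibitory level for full effect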
# The depositor's hits bear a star; i = inactive; nt = not tested or not shown. A selection: hits, their analogues and other compounds. The true share with any hit is near 3.1%.
SMILES,KCNK3 block,KCNK9 block,KCNQ1 block,KCNQ1 pot,hERG rescue,KCNK9 inh conf,Kir2-1 spec,KCNK9 uninduced
O=C(CC(CC(=O)c1ccccc1)c1ccccn1)c1ccccc1,i,nt,nt,nt,nt,nt,nt,nt
CCn1cnc2c1c(=O)n(CC(=O)NCc1ccccc1)c(=O)n2Cc1ccccc1,i,i,i,i,-6.7,nt,nt,nt
Cc1ccccc1C(=O)NC(=S)NCCC1=CCCCC1,i,i,i,i,-7.8,i,i,i
Cc1ccc2c(c1)C1CC(C)(O2)N(c2cccc(C(=O)N3CCN(c4ccccn4)CC3)c2)C(=O)N1 (stereo not given),i,i,i,i,-14.3,nt,nt,nt
O=C(Nc1ccccc1N1CCOCC1)c1cccc2c(Br)cccc12,i,i,i,i,-2.0,i,i,i
O=C(CSc1nnc(CNC(=O)c2ccc(F)cc2)o1)Nc1nccs1,i,i,i,i,-5.8,nt,nt,nt
Cc1cc(C)c(S(=O)(=O)N/N=C/c2ccc3c(c2)OCO3)c(C)c1,i,i,i,i,-10.3,nt,nt,nt
COc1ccc(OCC(=O)Nc2ccc(N3CCOCC3)c(Cl)c2)cc1,i,i,i,i,-3.7,nt,nt,nt
Cc1cc(Oc2cnn(C(C)(C)C)c(=O)c2Cl)cc(C(C)C)c1,i,i,i,i,-20.8,i,i,i
CSCc1ccc(C(=O)N2CCCC(Nc3ccc4c(c3)OCCO4)C2)o1 (stereo not given),i,i,i,i,-8.1,i,i,i
CCCCCCCCCCCCN1[C@@H](CC(=O)O)c2cc(C(F)(F)F)ccc2S1(=O)=O,i,i,i,i,-5.1,i,i,i
COC(=O)c1cc(C(=O)c2ccc(Cl)cc2)n2c(=O)/c(=C\N(C)C)sc12,i,i,i,i,-16.5,nt,nt,nt
CC(C)(C)NC(=O)Cn1nc(C(F)(F)F)c2c1CCCC2,i,i,i,i,-4.5,i,i,i
C#CCOc1ccccc1/C=N/NC(=O)c1ccccc1OCc1ccccc1,i,-9.6*,i,i,-14.9,29.5%*,i,41.0%*
CCn1nnnc1SCC(=O)Nc1ccc(F)cc1,i,i,i,i,-6.4,nt,nt,nt
CCOc1ccc(S(=O)(=O)N2CCN(Cc3ccc4c(c3)OCO4)CC2)cc1Cl,i,i,i,i,-5.3,i,i,i
CCOC(=O)Cc1cnc(NC(=O)CSc2nc(C)cc(C)n2)s1,i,i,i,i,-17.0,i,i,i
COc1ccc(OCCSc2nnc(C)n2-c2ccccc2)cc1,i,i,i,i,-6.3,i,i,i
CC(NC(=O)c1ccc(CS(=O)(=O)c2cccc(C(F)(F)F)c2)o1)c1ccc2c(c1)OCCO2 (stereo not given),i,i,i,i,-11.6,i,i,i
CCn1cnc2c1c(=O)n(Cc1cccc([N+](=O)[O-])c1)c(=O)n2Cc1ccccc1,i,i,i,i,-6.7,i,i,i
COc1ccc(C(CNC(=O)c2ccc(S(=O)(=O)Nc3cccc(C)c3C)cc2)N2CCOCC2)cc1 (stereo not given),i,nt,nt,nt,nt,nt,nt,nt
Cc1ccc(NC(=O)c2sccc2SCc2cccc(C(F)(F)F)c2)cc1,i,-13.8*,10*,i,-9.8,64.5%*,47.5%*,50.0%*
O=C(N/N=C/C=C/c1ccco1)/C(=C/c1ccccc1)NC(=O)c1ccccc1,i,i,i,i,-6.7,nt,nt,nt
Cc1cc(C)c(C(=O)N2CCCC(Nc3ccc(C)c(C)c3)C2)o1 (stereo not given),i,i,i,i,-9.4,i,i,i
COc1ccc(-c2nc3n(c(=O)c2C#N)CCS3)cc1,i,i,i,i,-7.6,nt,nt,nt
O=C1c2ccc(-c3ccc(Cl)c(C(F)(F)F)c3)cc2S(=O)(=O)c2cccc(C(=O)N3CCN(c4ccc(Cl)cn4)CC3)c21,i,nt,nt,nt,nt,nt,nt,nt
